The source of these data is ChEMBL document CHEMBL1137554, “Synthesis and biological evaluation of novel cytotoxic azanaphthoquinone annelated pyrrolo oximes” (Bioorg Med Chem Lett, 2007).

Active and inactive are the calls of the source. The calls are words filed in the database; no cut-off is given here.

In assay [1] the test system is NCI-H460. The assay is described as follows: Cytotoxicity against NCIH460 cells after 48 hrs by XTT assay. In kind it is functional, cell-based. Conditions: for Activity: Homo sapiens. In short, it runs like this:
(§1)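 XTT tetrazolium proliferation assay with 48 h compound exposure. IC50 was obtained by nonlinear regression from at least two independent experiments and reported as mean ± standard deviation.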

For assay [2], the system named is SF-268. Put plainly: Cytotoxicity against SF268 cells after 48 hrs by XTT assay. It is filed as functional, cell-based. The settings on record: for Activity: Homo sapiens. In short, it runs like this:
as §1

Assay [3] deals with SK-OV-3. The assay is described as follows: Cytotoxicity against SKOV3 cells after 48 hrs by XTT assay. The settings on record: for Activity: Homo sapiens. In kind it is functional, cell-based. In outline:
as §1
On the technique in general: Tetrazolium dyes change colour on reduction, which living cells bring about.

The subject of assay [4] is RKOp27. The assay is described as follows: (§2) Cytotoxicity against RKOp27 cells after 48 hrs by XTT assay. In kind it is functional, cell-based. Conditions: Homo sapiens. In short, it runs like this:
as §1

A short description of assay [5]: Cytotoxicity against KB/HeLa cells at 3.16 ug/ml after 48 hrs by XTT assay. In kind it is functional. Conditions: Homo sapiens.
In assay [6] the test system is U-937. The assay is described as follows: (§3) Effect on apoptosis in U937 cells assessed as increase in caspase 3 activation at <=10 uM after 24 hrs. It is filed as functional, cell-based. Conditions: Homo sapiens. In short, it runs like this: (§4)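 U937 cells were treated for 24 h at up to 10 μM. Caspase 3/7 activity was then measured by cleavage of a DEVD rhodamine-110 substrate.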

Assay [7] can be described thus: Cytotoxicity against multidrug resistant LT12 cells by XTT assay. In kind it is functional, Rattus norvegicus. In short, it runs like this:
as §1

The nature of assay [8]: Cytotoxicity against LT12 cells by XTT assay. In kind it is functional, Rattus norvegicus. In short, it runs like this:
as §1

A short description of assay [9]: as §2. In kind it is functional, cell-based, Homo sapiens. In short, it runs like this: as §1
A short description of assay [10]: Cytotoxicity against KB/HeLa cells after 48 hrs by XTT assay. It is filed as functional, cell-based, Homo sapiens. In short, it runs like this:
as §1

Assay [11] deals with P388. The assay is described as follows: Cytotoxicity against P388 cells by XTT assay. It is filed as functional, Mus musculus. In short, it runs like this: as §1
The subject of assay [12] is P388. Put plainly: Cytotoxicity against adriamycin-resistant P388 Cells by XTT assay. It is filed as functional, Mus musculus. In short, it runs like this:
as §1

In assay [13] the test system is L1210. Put plainly: Cytotoxicity against L1210 cells by XTT assay. In kind it is functional, Mus musculus. In short, it runs like this: as §1
In assay [14] the test system is L1210. The assay is described as follows: Cytotoxicity against vincristine-resistant L1210 cells by XTT assay. It is filed as functional, Mus musculus. In outline:
as §1

Assay [15] can be described thus: Cell cycle arrest at G2/M phase in KB/HeLa cells after 24 hrs. In kind it is functional, cell-based. Conditions: Homo sapiens. In short, it runs like this: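 KB/HeLa cells were exposed to several concentrations for 24 h alongside untreated reference cells. They were then stained with propidium iodide and analysed by flow cytometry for cell-cycle phase distribution.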

Assay [16] has as its system U-937. The assay is described as §3. It is filed as functional, cell-based. Conditions: Homo sapiens. In short, it runs like this: as §4
This is another data set of the same source.

In general, inhibition refers to the relative decrease from the control value, in per cent. The low end stands for a response near the control, the high end for a response far below the control. As to `CN(C)CCn1cc2c(c1)/C(=N\O)c1ccncc1C2=O`, the outcome in assay [1], in assay [2], in assay [3] and in [4] was inactive. In addition, the inhibition at 3.16 µg/mL in assay [5] is less than 50%.

On to `CO/N=C1/c2ccncc2C(=O)c2cn(CCN(C)C)cc21`, for which the result in assay [1], in assay [2], in assay [3] and in [4] was inactive. In assay [5], the inhibition at 3.16 µg/mL is less than 50%.

Turning to `CN(C)CCO/N=C1/c2ccncc2C(=O)c2c1ccn2CCN(C)C`, the outcome in assay [6], in assay [15] and in [16] was Active. In addition, the Activity in assay [7] was 0.07 µM; in assay [8] it was 0.03 µM; in [11], 0.02 µM; in assay [12] it was 0.4 µM; in assay [13], 0.05 µM; in assay [14], 0.11 µM. Besides, the IC50 was found to be 0.23 µmol in assay [1]; 1.23 µmol in [2]; 0.94 µmol in assay [3]; 0.41 µmol in assay [9]; 0.67 µmol in assay [10].

For the compound `CN(C)CCO/N=C1/c2ccncc2C(=O)c2cn(CCN(C)C)cc21`, the result in assay [1], in [2], in assay [3] and in assay [4] was inactive. This compound registered an inhibition at 3.16 µg/mL in assay [5] of less than 50%.

With `CN(C)CCn1ccc2c1C(=O)c1cnccc1C2=O`, the IC50 was 3.84 µmol in assay [1]; 4.71 µmol in assay [2]; 13.87 µmol in [3]; 2.35 µmol in assay [9]; 11.04 µmol in [10].

Turning to `CO/N=C1/c2ccncc2C(=O)c2c1ccn2CCN(C)C`, the IC50 in assay [1] amounted to 0.79 µmol; in assay [2], 2.43 µmol; in [3] it was 2.24 µmol; in assay [9] it was 1.16 µmol; in assay [10], 1.21 µmol.

For `CC(=O)O[C@H]1C(=O)[C@@]2(C)[C@H]([C@H](OC(=O)c3ccccc3)[C@]3(O)C[C@H](OC(=O)[C@H](O)[C@@H](NC(=O)c4ccccc4)c4ccccc4)C(C)=C1C3(C)C)[C@]1(OC(C)=O)CO[C@@H]1C[C@@H]2O` [PACLITAXEL], the Activity in assay [7] is 0.368 µM; in assay [8] it was 0.005 µM; in [11], 0.038 µM; in assay [12], greater than 3.4 µM; in assay [13] it was 0.052 µM; in assay [14] it was greater than 3.4 µM.

With `CN(C)CCn1cc2c(c1)/C(=N\OCCO)c1ccncc1C2=O`, the outcome in [1], in assay [2], in assay [3] and in assay [4] was inactive. Also, the inhibition at 3.16 µg/mL in assay [5] is less than 50%.

For the compound `CCOC(=O)CO/N=C1/c2ccncc2C(=O)c2c1ccn2CCN(C)C`, the IC50 in [1], in assay [2], in assay [3], in assay [9] and in assay [10] was greater than 12 µmol each time.

In the case of `COc1cccc2c1C(=O)c1c(O)c3c(c(O)c1C2=O)C[C@@](O)(C(=O)CO)C[C@@H]3O[C@H]1C[C@H](N)[C@H](O)[C@H](C)O1` [DOXORUBICIN], the Activity is greater than 3.4 µM in assay [7]; 0.031 µM in assay [8]; 0.52 µM in assay [11]; greater than 3.4 µM in assay [12]; 0.221 µM in [13]; greater than 3.4 µM in assay [14].

In the case of `CN(C)CCn1cc2c(c1)C(=O)c1cnccc1C2=O`, the outcome in [1], in assay [2] and in assay [4] was inactive. Also, the IC50 entry in assay [3] is “Not Active”. In addition, the inhibition at 3.16 µg/mL in assay [5] is less than 50%.

Regarding `CCOC(=O)CO/N=C1/c2ccncc2C(=O)c2cn(CCN(C)C)cc21`, the result in assay [1], in [2], in assay [3] and in assay [4] was inactive. This compound returned an inhibition at 3.16 µg/mL in assay [5] of less than 50%.

Turning to `CN(C)CCn1ccc2c1C(=O)c1cnccc1/C2=N/O`, the IC50 in assay [1], in assay [2], in [3], in assay [9] and in assay [10] was greater than 12 µmol each time.

For the compound `CN(C)CCn1ccc2c1C(=O)c1cnccc1/C2=N/OCCO`, the result in assay [6], in assay [15] and in [16] was Active. In addition, the Activity was 0.16 µM in assay [7]; 0.04 µM in [8]; 0.02 µM in assay [11]; 0.5 µM in [12]; 0.07 µM in [13]; 0.16 µM in assay [14]. The IC50 in [1] was determined as 0.13 µmol; in assay [2], 1.39 µmol; in assay [3], 0.48 µmol; in [9] it was 0.17 µmol; in [10], 0.66 µmol.
